Assay results pooled from the literature.
Compare with care: the assays were run in different laboratories.
Target: Tyrosine-protein kinase Fes/Fps (FES, Homo sapiens, UniProt P07332)

SMILES	test	test system	setting	measurement	value
Cc1cnc(NC2CCOCC2)nc1-n1cnc(C(=O)NC(CN)c2cc(F)cc(Cl)c2)c1 (stereo not shown)	enzyme activity, inhibitor, radiometric	–	1 µM	remaining activity	102%
CCN(CC)c1ccc(C2=NNC(=O)CC2C)cc1[N+](=O)[O-] (stereo not shown)	enzyme activity, inhibitor	–	10 µM	remaining activity	103%
CC1=C(C#N)[C@@H](c2ccc3[nH]nc(C)c3c2)C(C#N)=C(c2ccc(Cl)cc2)N1	cell-free assay, competition with immobilised ligand	–	1 µM	remaining binding	100%
N#CCCc1ccc2c(c1)-c1[nH]c3ccc([N+](=O)[O-])cc3c1CC(=O)N2	cell-free assay	–	0.5 µM	remaining signal	37.9%
O=C(O)[C@@H]1[C@@H](Cn2nnc3ccccc3c2=O)CC[C@H]1C(=O)c1ccc(OCCC2CCOCC2)cc1	cell-free assay, competition with immobilised ligand	–	1 µM	remaining binding	100%
COc1cc2ncnc(Nc3ccc(Oc4ccccc4)cc3C)c2cc1OC	enzyme activity, inhibitor	–	1 µM	inhibition	27%
COc1cc(Cl)c(C(=O)N[C@@H](CN[C@H]2CC[C@@H](N)CC2)Cc2ccc(C#N)cc2)cc1-c1ccc(CN[C@H](C)c2ccc(C)cc2)o1	enzyme activity, inhibitor	–	1 µM	remaining activity	94%
CC(C)(C)c1nc(-c2cccc(NS(=O)(=O)c3c(F)cccc3F)c2F)c(-c2ccnc(N)n2)s1	enzyme activity, inhibitor, radiometric	–	1 µM	remaining activity	88%
O=C1NC(=O)c2cc(Nc3ccc(F)cc3)c(Nc3ccc(F)cc3)cc21	cell-free assay	–	0.5 µM	remaining signal	99.5%
Cc1cc(NC(=O)c2cccc3cc(-c4cccc5[nH]nc(N)c45)ccc23)ccc1F	enzyme activity, inhibitor	–	0.1 µM	activity vs control	97%
CNCc1ccc(-c2cc(-c3nc(-c4ccc(S(=O)(=O)C(C)C)cc4)cnc3N)on2)cc1	enzyme activity, inhibitor	–	2 µM	inhibition	0%
CNc1cc(Oc2cc(C(=O)Nc3cc(N4CCN(C)CC4)cc(C(F)(F)F)c3)ccc2C)ncn1	target engagement in cells, inhibitor, chemoproteomics	Huh-7	1 µM	inhibition	-21.4%
C[C@@H]1CN(c2cc(-c3nn(C)c4ccc(OC5(C)CC5)cc34)ncn2)C[C@H](C)O1	cell-free assay, competition with immobilised ligand	–	1 µM	remaining binding	93%
O=C(Nc1cnn(-c2csc(C(=O)NC3COC3)c2)c1)Nc1c(F)cccc1Cl	enzyme activity, inhibitor	–	5 µM	remaining activity	87.8%
C=CC(=O)Nc1cc(Nc2nccc(Nc3cc(Cl)c(F)cc3C(C)(C)O)n2)c(OC)cc1N1CC[C@@H](N(C)C)C1	enzyme activity, inhibitor	–	1 µM	inhibition	65%
Nc1ncnc2occ(-c3ccc(NC(=O)Nc4cc(C(F)(F)F)ccc4F)cc3)c12	cell-free assay, inhibitor	–	20 µM	remaining signal	4.1%
CSc1cccnc1N1CCN(Cc2nc3ccccc3[nH]2)CC1	cell-free assay, competition with immobilised ligand	–	1 µM	remaining binding	98%
O=C1Nc2ccc(Cl)cc2C1=Cc1cc(Cl)c(O)c(Cl)c1	cell-free assay	–	0.5 µM	remaining signal	93.7%
CCC(=O)N[C@@H]1CC[C@H](C(=O)N(C)c2ccc(-c3nc4ccccc4o3)cc2)C1	cell-free assay, competition with immobilised ligand	–	1 µM	remaining binding	96%
COc1cc2nccc(Oc3ccc(NC(=O)c4c5n(n(-c6ccc(F)cc6)c4=O)CCCC5)cc3)c2cc1OC	enzyme activity, inhibitor	–	0.1 µM	inhibition	-3%
NS(=O)(=O)c1cc(NC(=O)Cc2ccccc2)ccc1Oc1cccc(Cl)c1	cell-free assay, competition with immobilised ligand	–	1 µM	remaining binding	92%
Cc1sc(C(=O)NC2COC2)cc1-n1cc(NC(=O)Nc2c(F)cccc2Cl)cn1	enzyme activity, inhibitor	–	10 µM	remaining activity	93.7%
